{"source": "paper PMC3354652", "about": "(Cancer Discovery, 2012)", "key": {"RIP-Tag2 tumors [1]": {"system": "RIP-Tag2 tumors", "assay": "Tumor invasion", "assay_type": "in vivo, mouse"}, "RIP-Tag2 tumors [2]": {"system": "RIP-Tag2 tumors", "assay": "Tumor vascularity", "assay_type": "in vivo, mouse", "conditions": "for intratumoral hypoxia / tumor vascularity: RIP-Tag2 mice treated from age 14 to 17 weeks; for HIF-1α protein by western blot: RIP-Tag2 tumors"}, "RIP-Tag2 mice [3]": {"system": "RIP-Tag2 mice", "assay": "Liver metastasis", "assay_type": "in vivo, mouse"}, "[4]": {"system": "Snail1, N-cadherin, vimentin", "assay": "Western blot of mesenchymal markers in RIP-Tag2 tumors", "assay_type": "in vivo, mouse", "conditions": "for bands for Snail1, N-cadherin and vimentin in western blots: RIP-Tag2 tumors treated from age 14 to 15 weeks", "in_short": "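Tumors came from RIP-Tag2 mice treated from age 14 to 15 weeks with vehicle, anti-VEGF antibody, a kinase inhibitor, or a combination. Snail1, N-cadherin and vimentin were immunoblotted in tumor lysates. Bands were quantified by densitometry and expressed as fold over vehicle. Groups had 4-8 surviving mice. Groups were compared by Student's t test or ANOVA with Fisher's multiple-comparison test.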"}, "Panc-1 tumors": {"system": "Panc-1 tumors", "assay": "Orthotopic Panc-1 pancreatic adenocarcinomas in nude mice", "assay_type": "in vivo, mouse"}, "RIP-Tag2 tumors [5]": {"system": "RIP-Tag2 tumors", "assay": "Tumor size", "assay_type": "in vivo, mouse", "conditions": "RIP-Tag2 mice treated from age 14 to 17 weeks"}, "RIP-Tag2 mice [6]": {"system": "RIP-Tag2 mice", "assay": "Survival of RIP-Tag2 mice", "assay_type": "in vivo, mouse"}, "RIP-Tag2 tumors [7]": {"system": "RIP-Tag2 tumors", "conditions": "RIP-Tag2 mice; cited from earlier work"}, "c-Met": {"system": "c-Met", "assay": "c-Met mRNA, total c-Met and phospho-c-Met in RIP-Tag2 tumors", "assay_type": "in vivo, mouse", "conditions": "RIP-Tag2 tumors treated from age 14 to 15 weeks"}, "[8]": {"conditions": "RIP-Tag2 mice treated from age 14 to 17 weeks"}, "[9]": {"conditions": "RIP-Tag2 mice age 14 to 17 weeks, vs corresponding group without PF-04217903"}, "[10]": {"conditions": "RIP-Tag2 mice treated from age 14 to 20 weeks"}, "[11]": {"conditions": "western blot, treated from age 14 to 15 weeks"}}, "note": "Entries after “also recorded” stand apart in the source; their conditions may differ."}
{"smiles": "C[C@@H](Oc1cc(-c2cnn(C3CCNCC3)c2)cnc1N)c1c(Cl)ccc(F)c1Cl", "note": "[PF-02341066, crizotinib]", "values": [{"measurement": "tumor invasiveness: Invasion index and trapped acinar cells", "setting": "RIP-Tag2 tumors [1]; [8]", "result": "reduced invasiveness"}, {"measurement": "intratumoral hypoxia", "setting": "RIP-Tag2 tumors [2]", "result": "did not change"}, {"measurement": "tumor vascularity", "setting": "RIP-Tag2 tumors [2]", "result": "did not change"}, {"measurement": "liver metastases found per mouse", "setting": "RIP-Tag2 mice [3]; RIP-Tag2 mice treated for 3 weeks, vehicle average of 20 per mouse", "result": 4}, {"measurement": "mice with liver metastases visible microscopically", "setting": "RIP-Tag2 mice [3]; [8]", "result": "3 of 4"}]}
{"smiles": "OCCn1cc(-c2cnc3nnn(Cc4ccc5ncccc5c4)c3n2)cn1", "note": "[PF-04217903]", "values": [{"measurement": "bands for Snail1, N-cadherin and vimentin in western blots", "setting": "[4]", "result": "weaker"}, {"measurement": "tumor vascularity", "setting": "RIP-Tag2 tumors [2]", "result": "no reduction in overall vascularity"}, {"measurement": "HIF-1α protein by western blot", "setting": "RIP-Tag2 tumors [2]", "result": "not increased"}, {"measurement": "average decrease in volume of metastases (metastatic tumor burden)", "setting": "RIP-Tag2 mice [3]; [9]", "result": 78, "unit": "%"}, {"measurement": "reduction in mean diameter of liver metastases when PF-04217903 was combined", "setting": "RIP-Tag2 mice [3]; [9]", "result": 40, "unit": "%"}, {"measurement": "mice with liver metastases visible microscopically", "setting": "RIP-Tag2 mice [3]; [8]", "result": "1 of 7 and one of 7"}, {"measurement": "vascular pruning and intratumoral hypoxia", "setting": "Panc-1 tumors; 3 weeks treatment", "result": "little effect"}]}
{"smiles": "COc1cc2nccc(Oc3ccc(NC(=O)C4(C(=O)Nc5ccc(F)cc5)CC4)cc3)c2cc1OC", "note": "[XL184, cabozantinib]", "values": [{"measurement": "mean sectional area of tumors", "setting": "RIP-Tag2 tumors [5]", "result": "0.7 ± 0.1", "unit": "mm^2"}, {"measurement": "area density of trapped amylase-positive acinar cells in tumors", "setting": "RIP-Tag2 tumors [1]; [8]", "result": "2.6 ± 0.4", "unit": "%"}, {"measurement": "fewer amylase-positive (trapped acinar) cells than 14-week old onset controls", "setting": "RIP-Tag2 tumors [1]; RIP-Tag2 mice treated from age 14 to 17 weeks, onset controls 4.8 ± 0.5%", "result": 46, "unit": "%"}, {"measurement": "tumor shape and invasiveness", "setting": "RIP-Tag2 tumors [1]; younger RIP-Tag2 mice treated from age 10 to 14 weeks", "result": "rounder and less invasive"}, {"measurement": "bands for Snail1, N-cadherin and vimentin in western blots", "setting": "[4]", "result": "less Snail1, N-cadherin, and vimentin"}, {"measurement": "reduction in tumor vascularity", "setting": "RIP-Tag2 tumors [2]; RIP-Tag2 mice, 3 weeks treatment", "result": 79, "unit": "%"}, {"measurement": "liver micrometastases found", "setting": "RIP-Tag2 mice [3]; RIP-Tag2 mice treated from age 10 to 14 weeks, 5 mice", "result": "none"}, {"measurement": "mice with liver metastases visible microscopically", "setting": "RIP-Tag2 mice [3]; [8]", "result": "none were detected; also recorded: None of 5"}, {"measurement": "mice with small liver metastases", "setting": "RIP-Tag2 mice [3]; [10]", "result": "5 of 6"}, {"measurement": "number of liver metastases per sectional area", "setting": "RIP-Tag2 mice [3]; [10]", "result": "0.3 ± 0.2", "unit": "metastases/mm^2"}, {"measurement": "mice surviving until the experiment ended at age 20 weeks", "setting": "RIP-Tag2 mice [6]; RIP-Tag2 mice treated from 14 weeks of age", "result": "all"}, {"measurement": "overall survival versus vehicle or anti-VEGF antibody", "setting": "RIP-Tag2 mice [6]; RIP-Tag2 mice treated from age 10 to 14 weeks", "result": "better overall survival"}, {"measurement": "survival at 20 weeks", "setting": "RIP-Tag2 mice [6]; RIP-Tag2 mice, treatment beginning at age 14 weeks, n = 6", "result": 100, "unit": "%"}]}
{"smiles": "COc1cc2c(Oc3ccc(NC(=O)C4(C(=O)Nc5ccc(F)cc5)CC4)cc3F)ccnc2cc1OCCCN1CCOCC1", "note": "[XL880, foretinib]", "values": [{"measurement": "invasion and tumor cells in the liver", "setting": "RIP-Tag2 tumors [7]", "result": "decreases invasion and the appearance of tumor cells in the liver"}, {"measurement": "tumor growth", "setting": "RIP-Tag2 tumors [7]", "result": "slows tumor growth"}]}
{"smiles": "CCN(CC)CCNC(=O)c1c(C)[nH]c(/C=C2\\C(=O)Nc3ccc(F)cc32)c1C", "note": "[sunitinib]", "values": [{"measurement": "mean sectional area of tumors", "setting": "RIP-Tag2 tumors [5]", "result": "3.7 ± 0.8", "unit": "mm^2"}, {"measurement": "sectional area of tumors, less than age-matched vehicle controls", "setting": "RIP-Tag2 tumors [5]", "result": 78, "unit": "%"}, {"measurement": "tumor invasiveness: Invasion index and trapped acinar cells", "setting": "RIP-Tag2 tumors [1]; [8]", "result": "significantly greater"}, {"measurement": "N-cadherin densitometry value, times greater than vehicle", "setting": "[4]; [11]", "result": 10, "unit": "times"}, {"measurement": "Snail1 densitometry value, times greater than vehicle", "setting": "[4]; [11]", "result": 3, "unit": "times"}, {"measurement": "vimentin densitometry value, times greater than vehicle", "setting": "[4]; [11]", "result": 5, "unit": "times"}, {"measurement": "c-Met mRNA expression, fold the control value", "setting": "c-Met", "result": 6, "unit": "fold"}, {"measurement": "intratumoral hypoxia", "setting": "RIP-Tag2 tumors [2]", "result": "greater hypoxia"}, {"measurement": "tumor vascularity", "setting": "RIP-Tag2 tumors [2]", "result": "fewer blood vessels"}, {"measurement": "HIF-1α protein by western blot", "setting": "RIP-Tag2 tumors [2]", "result": "greater"}, {"measurement": "number of liver metastases per sectional area", "setting": "RIP-Tag2 mice [3]; 17-week old RIP-Tag2 mice treated for 3 weeks", "result": "1.3 ± 1.2", "unit": "metastases/mm^2"}, {"measurement": "number of liver metastases compared to the 17-week old vehicle group", "setting": "RIP-Tag2 mice [3]; [8]", "result": "twice"}, {"measurement": "size of liver metastases compared to vehicle group", "setting": "RIP-Tag2 mice [3]; [8]", "result": 4, "unit": "times"}, {"measurement": "mean diameter of liver metastases", "setting": "RIP-Tag2 mice [3]; RIP-Tag2 mice treated from age 14 to 17 weeks, vehicle 90 ± 9 μm", "result": "369 ± 267", "unit": "μm"}, {"measurement": "survival during the 3-week treatment", "setting": "RIP-Tag2 mice [6]; RIP-Tag2 mice, age 14 to 17 weeks, vehicle 42%", "result": 80, "unit": "%"}, {"measurement": "intratumoral hypoxia assessed by pimonidazole staining", "setting": "Panc-1 tumors; 3 weeks treatment", "result": "doubling"}, {"measurement": "invasiveness reflected by intratumoral acinar cells stained for amylase", "setting": "Panc-1 tumors; 3 weeks treatment", "result": "exaggerated"}, {"measurement": "reduction in tumor vascularity", "setting": "Panc-1 tumors; 3 weeks treatment", "result": 75, "unit": "%"}, {"measurement": "tumor growth by bioluminescence imaging", "setting": "Panc-1 tumors; 3 weeks treatment", "result": "grew slower"}, {"measurement": "mice with micrometastases in the liver", "setting": "Panc-1 tumors; early stage", "result": "4 of 6"}]}
